This is an account of results in ChEMBL document CHEMBL1126655, “Synthesis and antiviral activity of novel isonucleoside analogs” (J Med Chem, 1993).

Each structure is given as a SMILES string.

What all share (format): functional
Assay [1] relates to Human alphaherpesvirus 1. The assay is described as follows: Antiviral activity against Herpes simplex virus-1 (thymidine kinase deficient strains isolated as BVaraU resistant mutants of HSV-1 (KOS)). Particulars: read-out: ID50 (the source's name). An outline of the steps:
(§1)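 WI-38 monolayers were infected, with virus adsorbed for 1–2 h. They were then overlaid with EMEM maintenance medium (1% carboxymethyl cellulose, 2.5% FBS) containing duplicate drug dilutions. Monolayers were stained after 4–6 days at 37 °C. ID50 was taken as the concentration giving 50% plaque reduction versus virus controls. Titrations were done in duplicate.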

Assay [2] deals with Human alphaherpesvirus 1. The assay is described as follows: Antiviral activity against Herpes simplex virus-1 (Schooler strain). Particulars: read-out: ID50 (the source's name). In short, it runs like this:
as §1

Assay [3] in a line: Antiviral activity against Herpes simplex virus-1 (KOS strain). Particulars: Human alphaherpesvirus 1; read-out: ID50 (the source's name). An outline of the steps: as §1
For the next assay, the system named is Human betaherpesvirus 5. The assay is described as follows: Antiviral activity against Human cytomegalovirus (AD169 strain). Particulars: read-out: ID50 (the source's name). An outline of the steps: as §1
Another assay has as its system Human alphaherpesvirus 3. Description: Antiviral activity against Varicella zoster virus (Ellen strain). Particulars: read-out: ID50 (the source's name). In short, it runs like this: as §1
The test system of a further assay is WI-38. The assay is described as follows: Tested for growth inhibition against WI-38 cells. Particulars: Homo sapiens, read-out: ID50 (the source's name). In short, it runs like this:
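WI-38 cells seeded at 1.2 × 10^6 per well, incubated overnight at 37 °C, then refed with growth medium (EMEM, 10% FBS) holding serial drug dilutions or none, for 3 more days at 37 °C. Quadruplicate cultures per concentration trypsinized and counted daily for viable cells by trypan blue exclusion.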

The next assay deals with Vaccinia virus. Description: Antiviral activity against vaccinia virus (CL strain). Particulars: Orthopoxvirus vaccinia; read-out: ID50 (the source's name).

Turning to `Cc1cn([C@@H]2CO[C@H](CO)[C@H]2CO)c(=O)[nH]c1=O`, the IC50 is more than 400 µM in the assay on Human alphaherpesvirus 1 [1]; 4 µM in the assay on Human alphaherpesvirus 1 [2]; 8 µM in assay [3]; more than 400 µM in the assay with Human betaherpesvirus 5; 20 µM in the assay on Human alphaherpesvirus 3.
Turning to `Nc1ccn([C@@H]2CO[C@H](CO)[C@H]2CO)c(=O)n1`, the IC50 in the assay on WI-38 was found to be 160 µM; with Human alphaherpesvirus 1 [2], 40 µM; in the assay on Vaccinia virus it was 400 µM; in the assay with Human betaherpesvirus 5, 100 µM; in the assay with Human alphaherpesvirus 3 it was 0.4 µM.
In the case of `Cc1cn([C@@H]2CO[C@H](CO)[C@H]2CO)c(=O)nc1N`, the IC50 was 390 µM with Human alphaherpesvirus 1 [2], more than 390 µM in the assay with Human betaherpesvirus 5 and 200 µM with Human alphaherpesvirus 3.
